The values below come from ChEMBL document CHEMBL1131326, “Design, synthesis, and antiviral evaluations of 1-(substituted benzyl)-2-substituted-5,6-dichlorobenzimidazoles as nonnucleoside analogues of 2,5,6-trichloro-1-(beta-D-ribofuranosyl)benzimidazole” (J Med Chem, 1998).

Experiment [1] is described as follows: (§1) Compound was tested for antiviral activity against HIV-1 resistant to TIBO A-17. Format: functional, Human immunodeficiency virus 1. The procedure, abridged:
(§2)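 Syncytial plaque assay in duplicate sets on CEM-SS cells made adherent with poly-L-lysine. Virus was the A17 HIV-1 variant, resistant to nonnucleoside RT inhibitors including TIBO, or HIV-2, both from the AIDS Research and Reference Program. Infection was in the presence or absence of compound; syncytial plaques were counted at 30-fold magnification 7 days postinfection. IC50 came from linear regression of percent inhibition against log concentration.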

The subject of experiment [2] is Human betaherpesvirus 5. Kind of experiment: Antiviral activity against human cytomegalovirus (HCMV) by plaque reduction assay. It is filed as functional, organism-based. The procedure, abridged:
(§3)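 HFF monolayers infected with about 100 pfu/cm² of HCMV Towne (isolate Po); after adsorption, compound in growth medium added to duplicate wells at four to eight concentrations.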

For experiment [3], the system named is Human immunodeficiency virus 1. Description: Activity against HIV-1 by syncytial plaque assay performed in duplicate using CEM-SS cells. The settings on record: Human immunodeficiency virus 1, CEM-SS. It is filed as functional, organism-based. The procedure, abridged: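 Syncytial plaque assay: poly-L-lysine-adherent CEM-SS cells infected with HIV-1 strain IIIB with or without compound at selected concentrations; syncytial plaques counted at 30-fold magnification 7 days postinfection; duplicate. IC50 from linear regression of percent inhibition against log concentration.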

The subject of experiment [4] is KB. Description: Inhibition of KB cell growth determined by quadruplicate assays. Format: functional, cell-based. The settings on record: Homo sapiens. In short, it runs like this:
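KB cells seeded at 3000-5000/well, overnight at 37 °C, then compound in quadruplicate at six to eight concentrations for 48 h (about two doublings) in CO₂. Cells fixed in 95% ethanol, stained with 0.1% crystal violet, dye eluted with acidified ethanol and read at 570 nm; IC50 by regression vs log concentration.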

In experiment [5] the test system is CEM-SS. Description: Cytotoxicity against CEM-SS cells in terms of incorporation of [3H]dThd. The settings on record: Homo sapiens. It is filed as functional, cell-based. In short, it runs like this: (§4)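 DNA synthesis in CEM-SS cells measured as uptake of [³H]dThd into total acid-precipitable material; results averaged from duplicate experiments.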
The subject of experiment [6] is HFF. Kind of experiment: Visual cytotoxicity scored on HFF cells at a time of HCMV plaque enumeration. Format: functional, cell-based. The note with it: Homo sapiens. In short, it runs like this: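 Cytotoxicity in stationary HFF cells scored by microscopic inspection of cells not affected by virus, at time of HCMV plaque enumeration, in the plaque-assay plates.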

The subject of experiment [7] is Human immunodeficiency virus 2. Kind of experiment: Compound was tested for antiviral activity against HIV-2. It is filed as functional, organism-based.
In experiment [8] the test system is Human alphaherpesvirus 1. Kind of experiment: Antiviral activity against herpes simplex virus type-1 (HSV-1). Format: functional, organism-based. The procedure, abridged: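 BSC-1 cells (10 000/well, MEM(E) + 10% calf serum) incubated overnight, then given drug in quadruplicate plus HSV-1 KOS at 100 pfu/well; 3 days at 37 °C. ELISA with HRP-conjugated rabbit anti-HSV-1 antibody, TMB substrate, stopped with H₂SO₄, absorbance at 450 and 570 nm; IC50 by regression of % absorbance reduction vs log concentration.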

Experiment [9] in a line: (§5) Compound was tested for antiviral activity against matched pairs of HIV-1 resistant to AZT. It is filed as functional, Human immunodeficiency virus 1. In short, it runs like this:
(§6)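 Matched clinical pairs of AZT-sensitive and AZT-resistant HIV-1 (C-691/G762 or H-112/G910, depending on compound series) were tested by syncytial plaque assay in duplicate sets on poly-L-lysine-adherent CEM-SS cells. Syncytial plaques were counted at 30-fold magnification 7 days postinfection. IC50 came from regression of percent inhibition versus log concentration, averaged over duplicate experiments.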

A short description of experiment [10]: (§7) Compound was tested for antiviral activity against matched pairs of HIV-1 sensitive to AZT. It is filed as functional, Human immunodeficiency virus 1.
Experiment [11] concerns CEM-SS. Description: Compound was tested for activity against HIV-1 by syncytial plaque assay performed in duplicate using CEM-SS cells. Format: functional, cell-based. The settings on record: Homo sapiens. In short, it runs like this:
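CEM-SS cells made adherent with poly-L-lysine, infected with HIV-1 strain IIIB with or without selected compound concentrations; duplicate sets. Syncytial plaques counted at 30-fold magnification 7 days post-infection. Percent inhibition regressed linearly against log concentration to give IC50; zidovudine positive control in all assays. Values averaged over duplicate or triplicate experiments.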

The subject of experiment [12] is Human betaherpesvirus 5. Description: Compound was tested for antiviral activity against human cytomegalovirus (HCMV) by plaque reduction assay. It is filed as functional, organism-based. The procedure, abridged: as §3
The test system of experiment [13] is Human immunodeficiency virus 1. Kind of experiment: Compound was tested for antiviral activity against HIV-1 resistant to AZT. Format: functional, organism-based. In short, it runs like this:
as §6

Experiment [14] has as its system Human immunodeficiency virus 1. Described as §1. Format: functional, organism-based. In short, it runs like this:
as §2

The test system of experiment [15] is Human immunodeficiency virus 1. Kind of experiment: Compound was tested for antiviral activity against HIV-1 sensitive to AZT. It is filed as functional, organism-based. In short, it runs like this:
as §6

Experiment [16] can be described thus: Compound was tested for antiviral activity against HIV resistant to TIBO A-17. It is filed as functional, Human immunodeficiency virus 1. The procedure, abridged: as §2
The test system of experiment [17] is CEM-SS. Kind of experiment: Compounds were tested for cytotoxicity against CEM-SS cells in terms of incorporation of [3H]dThd. Format: functional, cell-based. The settings on record: Homo sapiens. The procedure, abridged:
as §4

Experiment [18] deals with Human immunodeficiency virus 2. Kind of experiment: Compound was tested for antiviral activity against HIV-2.
For experiment [19], the system named is Human immunodeficiency virus 1. The experiment is described as §5. It is filed as functional, organism-based. In short, it runs like this:
as §6

Experiment [20] deals with Human immunodeficiency virus 1. Described as §7. Format: functional, organism-based. In short, it runs like this: as §6

The IC50 is the concentration needed to halve the response being measured. Read a low IC50 as greater potency.

Turning to `Clc1cc2nc(Cl)n(Cc3ccccc3Cl)c2cc1Cl`, the concentration for half-maximal inhibition (IC50) was 13 µM in experiment [1]; 30 µM in experiment [2]; 15 µM in experiment [3]; 156 µM in [4]; 70 µM in [5]; more than 100 µM in experiment [6]. Moreover, the IC50 is more than 30 µM in experiment [7] and more than 100 µM in experiment [8].

Consider `Cc1cccc(Cn2c(Cl)nc3cc(Cl)c(Cl)cc32)c1`, for which the IC50 in experiment [9] was 13 µM; in experiment [10], 37 µM; in experiment [1], 16 µM; in experiment [2] it was more than 100 µM; in [3], 14 µM; in [4], more than 100 µM. Moreover, the IC50 is more than 100 µM in experiment [5], more than 100 µM in [6], more than 30 µM in experiment [7] and more than 100 µM in experiment [8].

`Clc1ccc(Cn2c(Cl)nc3cc(Cl)c(Cl)cc32)cc1`: the concentration for half-maximal inhibition (IC50) in experiment [9] is 255 µM; in experiment [10], 30 µM; in [1], 19 µM; in experiment [2], more than 100 µM; in [4] it was more than 100 µM; in experiment [11], 9.1 µM. Besides, the half-maximal inhibitory concentration (IC50) in experiment [5] is more than 100 µM; in experiment [6], more than 100 µM; in experiment [7], more than 30 µM; in experiment [8] it was more than 100 µM.

As for `Clc1cc2nc(NC3CC3)n(Cc3ccccc3)c2cc1Cl`, the half-maximal inhibitory concentration (IC50) is 18 µM in experiment [12], 60 µM in experiment [4], 33 µM in [6] and more than 100 µM in experiment [8].

Take `Cc1cccc(Cn2c(Br)nc3cc(Cl)c(Cl)cc32)c1`: the concentration for half-maximal inhibition (IC50) in experiment [13] was 9 µM; in experiment [2], more than 100 µM; in experiment [3] it was 3.5 µM; in experiment [14], 17 µM; in experiment [5], more than 100 µM; in [6] it was more than 100 µM. Moreover, the IC50 in [7] was 143 µM; in [15] it was 8.7 µM.

Take `O=[N+]([O-])c1ccc(Cn2c(Br)nc3cc(Cl)c(Cl)cc32)cc1`: the 50% inhibitory concentration (IC50) was 6.9 µM in experiment [9]; 11 µM in [10]; 11 µM in experiment [16]; more than 100 µM in experiment [2]; 14 µM in [3]; 40 µM in experiment [4]. For the same compound, the half-inhibitory concentration (IC50) in experiment [5] is more than 100 µM; in experiment [6] it was more than 100 µM; in experiment [7], 66 µM.

Turning to `Cc1cn([C@H]2C[C@H](N=[N+]=[N-])[C@@H](CO)O2)c(=O)[nH]c1=O` [ZIDOVUDINE], the IC50 was determined as 1.9 µM in [17] and 0.0026 µM in [11].

`Fc1ccc(Cn2c(Cl)nc3cc(Cl)c(Cl)cc32)cc1`: the half-maximal inhibitory concentration (IC50) in experiment [18] is more than 30 µM; in [2], more than 100 µM; in experiment [3], 37 µM; in experiment [14] it was 19 µM; in [4] it was more than 100 µM; in experiment [5], more than 100 µM. Moreover, the IC50 in experiment [6] and in experiment [8] was more than 100 µM throughout.

With `FC(F)(F)c1cc(Cn2c(Br)nc3cc(Cl)c(Cl)cc32)cc(C(F)(F)F)c1`, the IC50 is more than 100 µM in experiment [2]; 5.9 µM in experiment [3]; 70 µM in [4]; more than 100 µM in experiment [5]; more than 100 µM in experiment [6]; 65 µM in experiment [8].

Consider `FC(F)(F)c1ccc(Cn2c(Cl)nc3cc(Cl)c(Cl)cc32)cc1`, for which the 50% inhibitory concentration (IC50) in experiment [2], in [3], in [4], in experiment [5], in experiment [6] and in experiment [8] was more than 100 µM in each case.

Take `Nc1nc2cc(Cl)c(Cl)cc2n1Cc1ccc(Cl)c(Cl)c1`: the IC50 is 40 µM in experiment [2]; more than 6 µM in [3]; 35 µM in experiment [4]; 30 µM in [5]; 32 µM in experiment [6]; 50 µM in [8].

With `O=[N+]([O-])c1cccc(Cn2c(Br)nc3cc(Cl)c(Cl)cc32)c1`, the 50% inhibitory concentration (IC50) is 11 µM in experiment [19]; more than 100 µM in experiment [2]; 5.3 µM in experiment [3]; 1 µM in experiment [14]; 150 µM in experiment [4]; more than 100 µM in experiment [5]. Further, the figures for the IC50 in experiment [6], in experiment [7] and in [20] were more than 100 µM, 28 µM and 8.7 µM, respectively.

For the compound `FC(F)(F)c1cc(Cn2c(Cl)nc3cc(Cl)c(Cl)cc32)cc(C(F)(F)F)c1`, the half-maximal inhibitory concentration (IC50) in experiment [2], in experiment [3], in [4], in [5], in experiment [6] and in [8] was more than 100 µM each time.

For the compound `Clc1cc2nc(Br)n(Cc3ccccc3)c2cc1Cl`, the 50% inhibitory concentration (IC50) in experiment [2] is more than 100 µM; in [3] it was 27 µM; in experiment [4], more than 100 µM; in experiment [5] it was more than 100 µM; in experiment [6], more than 100 µM; in [8] it was more than 100 µM.

`O=[N+]([O-])c1ccc(Cn2c(Cl)nc3cc(Cl)c(Cl)cc32)cc1`: the IC50 is more than 100 µM in experiment [2]; 7.8 µM in [3]; 183 µM in experiment [4]; 51 µM in experiment [5]; more than 100 µM in [6]; more than 100 µM in experiment [8].

Take `COc1ccc(Cn2c(Br)nc3cc(Cl)c(Cl)cc32)cc1`: the IC50 in [2] was more than 100 µM; in [3], 6 µM; in experiment [4] it was 55 µM; in experiment [5], 60 µM; in experiment [6], more than 100 µM; in experiment [8], more than 100 µM.
